Converted amounts (≈) assume the structure as drawn.
Tests used:
Format in all cases: functional
[1] = system: Mycobacterium tuberculosis; test: Antibacterial activity against Mycobacterium tuberculosis H37Rv after 5 days by microplate Alamar Blue assay; settings: 120 h
Outline: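 M. tuberculosis H37Rv grown in 7H9; final inoculum 2 × 10^6 cfu/mL. Samples from 20 mg/mL DMSO stocks, 2-fold diluted in 7H9 without Tween 80, tested in triplicate at 37 °C. From day 5, Alamar Blue plus 5% Tween 80 went to a control well; whole plate dosed once bacteria-only well turned pink. Read visually 24 h later; MIC = lowest concentration preventing colour change.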

Pseudomonas aeruginosa = test: Antibacterial activity against Pseudomonas aeruginosa 11 after 24 hrs by microdilution test; settings: Pseudomonas aeruginosa, 11, 24 h
Outline: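 CLSI broth microdilution; P. aeruginosa 11 grown in Mueller-Hinton broth, final inoculum 10^6 cells/mL. Samples from 20 mg/mL DMSO stocks, serially diluted, run in triplicate; sansanmycin A as positive control. Incubated 37 °C for 24 h, growth read by eye; MIC = lowest concentration completely inhibiting growth.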

[2] = system: Mycobacterium tuberculosis; test: Ratio of sansanmycin A MIC to compound MIC for Mycobacterium tuberculosis H37Rv after 5 days by microplate Alamar Blue assay

| Compound | MIC [1] [mg/L] | MIC (Pseudomonas aeruginosa) [mg/L] | Ratio [2] |
| --- | --- | --- | --- |
| CSCC[C@H](NC(=O)N[C@@H](Cc1c[nH]c2ccccc12)C(=O)O)C(=O)N[C@H](C(=O)N/C=C1/C[C@@H](O)[C@H](n2ccc(=O)[nH]c2=O)O1)[C@H](C)N(C)C(=O)C1Cc2cc(O)ccc2CN1 (stereo partly drawn) | 8 (≈ 9.13 µM) | > 64 |  |
| NNC(=O)c1ccncc1 [ISONIAZID] | 0.05 (≈ 0.365 µM) |  |  |
| CSCC[C@H](NC(=O)N[C@@H](Cc1c[nH]c2ccccc12)C(=O)O)C(=O)N[C@H](C(=O)N/C=C1/C[C@@H](O)[C@H](n2ccc(=O)[nH]c2=O)O1)[C@H](C)N(C)C(=O)C1Cc2cccc(O)c2CN1 (stereo partly drawn) | > 32 | > 64 |  |
| C[C@@H]([C@H](NC(=O)[C@H](Cc1ccccc1)NC(=O)N[C@@H](Cc1c[nH]c2ccccc12)C(=O)O)C(=O)N/C=C1/C[C@@H](O)[C@H](n2ccc(=O)[nH]c2=O)O1)N(C)C(=O)C1Cc2cc(O)ccc2CN1 (stereo partly drawn) | 2 (≈ 2.24 µM) | 8 (≈ 8.97 µM) | 8 |
| CSCC[C@H](NC(=O)N[C@@H](Cc1ccc(O)cc1)C(=O)O)C(=O)N[C@H](C(=O)N/C=C1/C[C@@H](O)[C@H](n2ccc(=O)[nH]c2=O)O1)[C@H](C)N(C)C(=O)[C@@H](N)Cc1cccc(O)c1 | 8 (≈ 9.51 µM) | 8 (≈ 9.51 µM) |  |
| C[C@@H]([C@H](NC(=O)[C@H](CC[S+](C)[O-])NC(=O)N[C@@H](Cc1c[nH]c2ccccc12)C(=O)O)C(=O)N/C=C1/C[C@@H](O)[C@H](n2ccc(=O)[nH]c2=O)O1)N(C)C(=O)[C@@H](N)Cc1cccc(O)c1 (stereo partly drawn) | > 32 | 16 (≈ 18.2 µM) |  |
| C[C@@H]([C@H](NC(=O)[C@H](Cc1ccccc1)NC(=O)N[C@@H](Cc1c[nH]c2ccccc12)C(=O)O)C(=O)N/C=C1/C[C@@H](O)[C@H](n2ccc(=O)[nH]c2=O)O1)N(C)C(=O)C1Cc2cccc(O)c2CN1 (stereo partly drawn) | 16 (≈ 17.9 µM) | 32 (≈ 35.9 µM) |  |
| C[C@@H]([C@H](NC(=O)[C@H](Cc1ccccc1)NC(=O)N[C@@H](Cc1c[nH]c2ccccc12)C(=O)O)C(=O)N/C=C1/C[C@@H](O)[C@H](n2ccc(=O)[nH]c2=O)O1)N(C)C(=O)[C@@H](N)Cc1cccc(O)c1 | 8 (≈ 9.09 µM) | 32 (≈ 36.4 µM) |  |
| CSCCC(NC(=O)NC(Cc1c[nH]c2ccccc12)C(=O)O)C(=O)NC(C(=O)N/C=C1\C[C@@H](O)[C@H](n2ccc(=O)[nH]c2=O)O1)C(C)N(C)C(=O)C(N)Cc1cccc(O)c1 (stereo partly drawn) [SANSANMYCIN A] | 16 (≈ 18.5 µM) | 4 (≈ 4.63 µM) |  |
| CSCC[C@H](NC(=O)N[C@@H](Cc1ccc(O)cc1)C(=O)O)C(=O)N[C@H](C(=O)N/C=C1/C[C@@H](O)[C@H](n2ccc(=O)[nH]c2=O)O1)[C@H](C)N(C)C(=O)C1Cc2cc(O)ccc2CN1 (stereo partly drawn) | 16 (≈ 18.8 µM) | > 64 |  |
| CSCC[C@H](NC(=O)N[C@@H](Cc1ccc(O)cc1)C(=O)O)C(=O)N[C@H](C(=O)N/C=C1/C[C@@H](O)[C@H](n2ccc(=O)[nH]c2=O)O1)[C@H](C)N(C)C(=O)C1Cc2cccc(O)c2CN1 (stereo partly drawn) | > 32 | > 64 |  |
| CO[C@H]1/C=C/O[C@@]2(C)Oc3c(C)c(O)c4c(O)c(c(/C=N/N5CCN(C)CC5)c(O)c4c3C2=O)NC(=O)/C(C)=C\C=C\[C@H](C)[C@H](O)[C@@H](C)[C@@H](O)[C@@H](C)[C@H](OC(C)=O)[C@@H]1C [RIFAMPIN] | 0.12 (≈ 0.146 µM) |  |  |
